Experimental data collected from several papers.
Target: Homeodomain-interacting protein kinase 2 (HIPK2, Homo sapiens, UniProt Q9H2X6)

CN(C)c1nccc(-c2cnc3ncccn23)n1  remaining binding (binding; 1 µM): 36%
C[C@@H](c1ccc(-n2cnc3c(N)ncnc32)cc1)N1CCc2nn(C)c(Cc3ccccc3)c2C1=O  remaining binding (binding; competition with immobilised ligand; 0.1 µM): 80%
C[C@@H]1CCN(c2nccc(-c3cnn4ncccc34)n2)C1  remaining binding (binding; 1 µM): 61%
Cn1nc(C(F)(F)F)cc1-c1cnc(N2CCc3cc(S(=O)(=O)Nc4c(F)cc(Cl)cc4F)cc(N4CCCC4=O)c32)nc1  remaining binding (cell-free assay; competition with immobilised ligand; 1 µM): 74%
O=C(c1ccc(Nc2ncc(Cl)c(-c3cc4ccccc4s3)n2)cc1)N1CCC(N2CCCC2)CC1  remaining binding (binding; competition with immobilised ligand; 1 µM): 0.2%
Cc1cnn2ncc(-c3ccnc(N(C)C)n3)c2c1  remaining binding (binding; 1 µM): 63%
CCCOc1ccc([C@@H]2[C@@H](C(=O)O)[C@H](c3ccc4c(c3)OCO4)CN2CC(=O)Nc2c(CC)cccc2CC)cc1  remaining binding (cell-free assay; competition with immobilised ligand; 1 µM): 80%
CNC(=O)[C@@H]1CC[C@@H](n2c(-c3ccc4cnccc4c3)nc3ccc(C(=O)NCc4cccc(C(N)=O)c4)cc32)C1  remaining binding (binding; competition with immobilised ligand; 1 µM): 100%
c1cncc(-c2cccc(Nc3nccc(NC4CCCCC4)n3)c2)c1  remaining binding (binding; competition with immobilised ligand; 10 µM): 53%
O=C(NCCCN1CCOCC1)c1ccc(Nc2nccc(-c3cc4ccccc4s3)n2)cc1  remaining binding (binding; competition with immobilised ligand; 1 µM): 34%
Cc1cc(-n2nc(Cc3cc(F)cc(C(F)(F)F)c3)nc2C)ccc1C(N)=O  remaining binding (cell-free assay; competition with immobilised ligand; 1 µM): 100%
F[C@@H]1CCN(c2nccc(-c3cnn4ncccc34)n2)C1  remaining binding (binding; 1 µM): 100%
CC1=C(C#N)[C@@H](c2ccc3[nH]nc(C)c3c2)C(C#N)=C(c2ccc(Cl)cc2)N1  remaining binding (cell-free assay; competition with immobilised ligand; 1 µM): 86.1%
CN(C)c1ncc(F)c(-c2cnn3ncccc23)n1  remaining binding (binding; 1 µM): 57%
O=C(NCc1ncc(C(F)(F)F)cc1Cl)c1ccc2c(c1)C1(CCS(=O)(=O)CC1)[C@@H](C1CC1)N2S(=O)(=O)c1ccc(F)cc1  remaining binding (cell-free assay; competition with immobilised ligand; 1 µM): 72%
Cc1cnc(Nc2ccc(C(=O)N3CCC(N4CCCC4)CC3)cc2)nc1-c1cc2ccccc2s1  remaining binding (binding; competition with immobilised ligand; 1 µM): 0.5%
CC(=O)Nc1c(C(C)=O)c(=O)n(C)c2nc(-c3ccc(Cl)cc3Cl)c(-c3ccc(Cl)cc3)cc12  remaining binding (cell-free assay; competition with immobilised ligand; 1 µM): 100%
O=C(Nc1c[nH]nc1C(=O)NC1CCNCC1)c1cc(F)cc(F)c1  remaining binding (binding; competition with immobilised ligand; 1 µM): 33%
CN(c1nccc(-c2cnn3ncccc23)n1)C1CC1  remaining binding (binding; 1 µM): 100%
COc1cc(Nc2nccc(-c3cnn4nc(OC)ccc34)n2)cc(C(F)(F)F)c1  remaining binding (binding; competition with immobilised ligand; 1 µM): 34%
N[C@@H]1CCN(c2nccc(-c3cnn4ncccc34)n2)C1  remaining binding (binding; 1 µM): 100%
Nc1ncc2c(n1)-c1c([nH]c3ccc(C#CC4CC4)cc13)CCCC2  remaining binding (binding; competition with immobilised ligand; 1 µM): 97%
